Active and inactive are the calls of the source. The calls are words filed in the database; no cut-off is given here.
Assays:
[1] = Antioxidant activity against CuSO4-induced LDL oxidation assessed as delta-lag time at 100 uM by antioxidation assay; assay type: functional
How it was run: (§1)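 Human plasma LDL (EDTA-treated donor plasma, density 1.019-1.063 g/mL fraction by ultracentrifugation, desalted) diluted in 10 mM phosphate buffer pH 7.4 to 50 µg protein/mL. Compound added at 100 µM final, oxidation started with CuSO4 2.5 µM final at 37 °C. Conjugated dienes followed at 234 nm over 6 h. Lag-time change versus control and propagation rate (ε234 = 29500 M-1 cm-1) derived; mean ± SEM.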

[2] = Antioxidant activity against CuSO4-induced LDL oxidation measured per mg og LDL product assessed as propagation rate of the oxidation at 100 uM by antioxidation assay; assay type: functional; how it was run: as §1
[3] = Antioxidant activity assessed as 4-hydroxy-trans-2,3-nonenal scavenging activity at 1 mM after 1 hr by HPLC relative to control; assay type: functional
How it was run: (§2)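 HNE (50 µM final) incubated with compound (1 mM final) in 1 mM phosphate buffer pH 7.4 at 37 °C for up to 24 h. Samples were injected directly onto reverse-phase C18 HPLC to measure remaining HNE. Scavenging % = 100 − (HNE left with scavenger / HNE left in control × 100); mean ± SEM.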

[4] = Antioxidant activity assessed as 4-hydroxy-trans-2,3-nonenal scavenging activity at 1 mM after 6 hrs by HPLC relative to control; assay type: functional; how it was run: as §2
[5] = Antioxidant activity assessed as 4-hydroxy-trans-2,3-nonenal scavenging activity at 1 mM after 24 hrs by HPLC relative to control; assay type: functional; how it was run: as §2
Neuron [6] = assay: Cytoprotective effect in mouse primary hippocampal neuron assessed as reduction in 4-hydroxy-trans-2,3-nonenal-induced damage at 100 uM after 24 hrs; assay type: functional, Hippocampus; design: scale not given: the % may be the effect or the level left
How it was run: (§3)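 They were grown 6 days in B-27 neurobasal medium at 37 °C, 5% CO2. Compound (100 µM in medium) was given alone or as pretreatment before HNE 10 µM, for 24 h. Death was scored by trypan blue exclusion against pre-incubation counts; mean ± SEM, n = 4-7, paired t test.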

Serum = assay: Stability of the compound in human serum after 3 hrs; assay type: ADME, cell-free
How it was run: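 Compound added from a 10 mM aqueous stock to human serum preheated to 37 °C, giving 0.5 mM final, and incubated at 37 ± 0.5 °C. At intervals, aliquots were deproteinized with an equal volume of acetonitrile/0.1% TFA, centrifuged and filtered. Analysis by RP-HPLC on C18 with methanol/20 mM sodium acetate pH 4.5-5 mM SDS (80/20 to 60/40).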

[7] = Toxicity in mouse primary hippocampal neuron assessed as adverse effect at 100 uM after 24 hrs; assay type: tissue-based, Hippocampus
[8] = Lipophilicity, log D of the compound by shake-flask technique; assay type: physicochemical; conditions: octanol/water
How it was run: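 Shake-flask at pH 7.4, in phosphate buffer with ionic strength 0.15 M KCl and mutually presaturated n-octanol (4 h). Compound about 0.1 mM in the aqueous phase, shaken about 20 min, then centrifuged. Aqueous concentration measured by UV at 230 nm; at least seven log D determinations per compound.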

Neuron [9] = assay: Cytoprotective effect in mouse primary hippocampal neuron assessed as reduction in 4-hydroxy-trans-2,3-nonenal-induced neuronal disruption at 100 uM after 24 hrs; assay type: functional, tissue-based; conditions: Hippocampus; how it was run: as §3
[10] = Drug level in Wistar rat brain measured per gram of tissue at 20 mg/kg, iv after 3 hrs; assay type: ADME, organism-based; design: dose 20 mg/kg, route intravenous; conditions: read-out: Drug uptake
How it was run: (§4)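 Male Wistar rats, 200-250 g, given 20 mg/kg i.v. in 0.9% saline; 3 rats per time point, killed at 1.5 or 3 h. Heparinized blood and brain homogenized in equal volume of cold water were deproteinized with acetonitrile/0.1% TFA, centrifuged and filtered. RP-HPLC on C18 with methanol/20 mM sodium acetate pH 4.5-5 mM SDS (70/30), detection 210 and 223 nm; spiked untreated-rat samples used as standards.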

[11] = Drug level in Wistar rat brain measured per gram of tissue at 20 mg/kg, iv after 1.5 hrs; assay type: ADME, organism-based; design: dose 20 mg/kg, route intravenous; conditions: read-out: Drug uptake; how it was run: as §4
[12] = Drug level in Wistar rat blood at 20 mg/kg, iv after 1.5 hrs; assay type: ADME, organism-based; design: dose 20 mg/kg, route intravenous; conditions: whole blood, read-out: Drug uptake; how it was run: as §4

SMILES | Stability (Serum) | logD [8] | concentration at 3 h [10] [ng/g] | concentration at 1.5 h [11] [ng/g] | concentration at 1.5 h [12] [ng/mL] | TIME [1] [h] | Activity [2] [nmol/min] | Activity [3] [%] | Activity [4] [%] | Activity [5] [%] | Activity (Neuron [6]) [%] | Activity [7] | Activity (Neuron [9])
NCCC(=O)N[C@@H](Cc1c[nH]cn1)C(=O)O [CARNOSINE] |  |  |  |  |  | 1.12 | 5.8 | 20.4 | 59.6 | 88.8 | 6 |  | 
NCCC(=O)N[C@@H](Cc1cnc[nH]1)C(=O)O [CARNOSINE] | Stable |  |  |  |  |  |  |  |  |  |  | Non-toxic | 
NCCC(=O)N[C@@H](Cc1c[nH]cn1)C(=O)NCC1CCCCC1.O=C(O)C(F)(F)F | Stable | -0.94 |  |  |  | 1.42 | 5.6 | 12.8 | 28.2 | 62.5 |  |  | 
CCCCCCCCNC(=O)[C@H](Cc1c[nH]cn1)NC(=O)CCN.O=C(O)C(F)(F)F | Stable | -0.23 |  |  |  | 0.717 | 11.8 | 12.8 | 49.7 | 86.7 |  |  | 
CCNC(=O)[C@H](Cc1c[nH]cn1)NC(=O)CCN.O=C(O)C(F)(F)F | Stable |  |  |  |  | 1.13 | 7 | 8.4 | 32.9 | 70.9 |  |  | 
CCCNC(=O)[C@H](Cc1c[nH]cn1)NC(=O)CCN.O=C(O)C(F)(F)F | Stable | -2.72 | 1100 | 600 | 260 | 1.13 | 7.7 | 12.5 | 42.7 | 81 | 40 | Non-toxic | Active
CCCCNC(=O)[C@H](Cc1c[nH]cn1)NC(=O)CCN.O=C(O)C(F)(F)F | Stable | -2.01 |  |  |  | 1.37 | 5.7 | 12.5 | 36.2 | 75.2 |  |  | 
CNC(=O)[C@H](Cc1c[nH]cn1)NC(=O)CCN.O=C(O)C(F)(F)F | Stable |  |  |  |  | 1.25 | 6.8 | 8 | 35.2 | 75.4 |  |  | 
CCCCOc1ccc(CNC(=O)[C@H](Cc2c[nH]cn2)NC(=O)CCN)cc1.O=C(O)C(F)(F)F | Stable | -0.13 |  |  |  | 0.817 | 10 | 8.8 | 32.6 | 80.7 |  |  | 

Now from value to compound, other results behind:

Stability (Serum) | logD [8] | concentration at 3 h [10] [ng/g] | concentration at 1.5 h [11] [ng/g] | concentration at 1.5 h [12] [ng/mL] | SMILES | TIME [1] [h] | Activity [2] [nmol/min] | Activity [3] [%] | Activity [4] [%] | Activity [5] [%] | Activity (Neuron [6]) [%] | Activity [7] | Activity (Neuron [9])
Stable | -0.88 |  |  |  | CCCCCCNC(=O)[C@H](Cc1c[nH]cn1)NC(=O)CCN.O=C(O)C(F)(F)F | 1.32 | 6.7 | 12 | 35.4 | 75.9 |  |  | 
Stable |  |  |  |  | NCCC(=O)N[C@@H](Cc1c[nH]cn1)C(N)=O.O=C(O)C(F)(F)F | 1.07 | 7.7 | 10.2 | 31.6 | 77.7 |  |  | 
Stable | -1.76 |  |  |  | NCCC(=O)N[C@@H](Cc1c[nH]cn1)C(=O)NCc1ccccc1.O=C(O)C(F)(F)F | 1.42 | 5.2 | 7.2 | 29.3 | 72.8 |  |  | 
Stable | 0.85 |  |  |  | CCCCCCCCCCNC(=O)[C@H](Cc1c[nH]cn1)NC(=O)CCN.O=C(O)C(F)(F)F | 0.15 | 21 |  |  |  |  |  | 
Stable | -2.17 |  |  |  | CCOC[C@H](Cc1c[nH]cn1)NC(=O)CCN.O=C(O)C(F)(F)F | -0.0667 | 12.2 | 17.9 | 60.7 | 86.2 |  |  | 
Stable | 0.93 |  |  |  | CCCCCCCCCCCCNC(=O)[C@H](Cc1c[nH]cn1)NC(=O)CCN.O=C(O)C(F)(F)F | -0.05 | 14.5 |  |  |  |  |  | 

Source: ChEMBL document CHEMBL1649415, “Synthesis, physicochemical characterization, and biological activities of new carnosine derivatives stable in human serum as potential neuroprotective agents” (J Med Chem, 2011)
